Assay results taken from ChEMBL document CHEMBL1130280, “2-(1-Naphthyloxy)ethylamines with enhanced affinity for human 5-HT1D beta (h5-HT1B) serotonin receptors” (J Med Chem, 1997).

How the values were obtained:
[1] = target: 5-hydroxytryptamine receptor 1B (Homo sapiens, UniProt P28222); experiment: Agonist activity to the human recombinant 5-hydroxytryptamine 1B receptor; type: functional
In short: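 CHO Pro 5 cells stably transfected with human recombinant 5-HT1Dβ receptors. Compound was added to the culture medium for 30 min at 37 °C. The reaction was stopped with cold ethanolic 5 mM EDTA (2:1 v/v), and extracted cAMP was quantified by enzyme immunoassay, with serotonin as the reference agonist.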

[2] = target: T1, 5-hydroxytryptamine receptor 1D (Homo sapiens, UniProt P28221); experiment: Compound was tested for its binding affinity against human recombinant 5-hydroxytryptamine 1D receptor alpha for comparison purpose.
T1 sequence (P28221 whole entry): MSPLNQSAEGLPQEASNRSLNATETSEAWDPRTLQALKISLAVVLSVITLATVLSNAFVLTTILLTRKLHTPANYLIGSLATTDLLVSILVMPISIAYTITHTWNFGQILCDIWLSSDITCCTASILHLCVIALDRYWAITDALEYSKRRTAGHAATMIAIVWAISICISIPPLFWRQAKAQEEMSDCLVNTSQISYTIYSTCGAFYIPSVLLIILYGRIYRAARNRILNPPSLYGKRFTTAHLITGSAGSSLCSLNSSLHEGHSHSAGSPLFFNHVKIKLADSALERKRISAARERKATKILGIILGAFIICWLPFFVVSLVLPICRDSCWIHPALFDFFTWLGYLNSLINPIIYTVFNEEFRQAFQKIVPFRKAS

[3] = target: T1, 5-hydroxytryptamine receptor 1D; experiment: Compound was tested for its agonist activity against human 5-hydroxytryptamine 1D receptor alpha for comparison purpose.; type: functional
[4] = target: T1, 5-hydroxytryptamine receptor 1D; experiment: Compound was tested for its agonist activity against human recombinant 5-hydroxytryptamine 1D receptor alpha for comparison purpose.; type: functional

5-hydroxytryptamine receptor 1B, sequence (P28222 whole entry): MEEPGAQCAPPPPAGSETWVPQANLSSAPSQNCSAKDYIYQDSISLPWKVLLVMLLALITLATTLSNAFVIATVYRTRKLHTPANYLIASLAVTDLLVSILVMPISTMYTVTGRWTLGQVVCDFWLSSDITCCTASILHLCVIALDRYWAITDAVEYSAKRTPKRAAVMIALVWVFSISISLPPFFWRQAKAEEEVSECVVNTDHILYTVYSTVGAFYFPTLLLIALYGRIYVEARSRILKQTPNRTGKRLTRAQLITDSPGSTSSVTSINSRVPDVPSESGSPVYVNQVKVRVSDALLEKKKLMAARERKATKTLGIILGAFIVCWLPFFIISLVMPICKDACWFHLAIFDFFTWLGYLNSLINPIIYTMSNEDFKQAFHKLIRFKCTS

| SMILES | Ki [1] [nM] | further results |
| --- | --- | --- |
| CN(C)CCCOc1ccccc1 | > 10000 |  |
| CCNCCOc1cccc2ccccc12 | 66 |  |
| CNCCOc1ccccc1 | 5960 | Ki [2]: 1800 nM |
| CN(C)CCCCOc1cccc2ccccc12 | 470 |  |
| CCCN(C)CCCOc1ccccc1C1CCCC1 | 1200 | Ki [2]: 143 nM |
| CN(C)CCCOc1cccc2ccccc12 | 255 |  |
| CNCCCOc1ccccc1 | 3450 |  |
| CCCNCCOc1cccc2ccccc12 | 200 |  |
| CCCCN(CC)CCOc1cccc2ccccc12 | 1230 | Ki [2]: 112 nM |
| CNCCOc1cccc2ccccc12 | 26 | Ki [3]: 34 nM |
| CC(C)NCCOc1cccc2ccccc12 | 120 |  |
| CN(C)CCOc1cccc2ccccc12 | 94 |  |
| CC(C)NCCOc1cccc2[nH]ccc12 | 1120 |  |
| CC(C)NCCCOc1cccc2ccccc12 | 7660 |  |
| CN(C)CCCNc1ccccc1 | > 10000 |  |
| CC(C)NCCCOc1cccc2[nH]ccc12 | > 10000 |  |
| CCCN(C)CCOc1ccccc1C1CCCC1 | 425 | Ki [2]: 82 nM |
| CN(CCOc1cccc2ccccc12)Cc1ccccc1 | 260 | Ki [2]: 590 nM |
| CCCN(C)CCOc1cccc2ccccc12 | 750 | Ki [2]: 103 nM |
| CNCCOc1cccc(C)c1C | 316 |  |
| CCCCN(CCCC)CCOc1cccc2ccccc12 | 2680 |  |
| OCCNCCOc1cccc2ccccc12 | 107 | Ki [4]: 68 nM |
| NCCOc1cccc2ccccc12 | 100 |  |
| NCCCOc1cccc2ccccc12 | 290 |  |
| CC(C)NCC(O)COc1cccc2[nH]ccc12 (racemic) [PINDOLOL] | > 10000 |  |
| CC(C)NCC(O)COc1cccc2[nH]ccc12 (single isomer, unassigned; (-)) [PINDOLOL] | 2600 |  |
